Compound activity: PubChem, The Scripps Research Institute Molecular Screening Center
M4 PAM = potentiates acetylcholine response at human M4 receptor. P08173. CHO-K1 hM4/Gqi5, Fluo-8 calcium fluorescence, ACh EC20; 0% = ACh EC20, 100% = maximal ACh. activation, % at 3 µM. actives 0.4% (n = 360,000). AID 624126;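 active = activation above its plate's cutoff, the mean activation of sample wells plus 3 SD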
CHRM5 agonist = agonists of human muscarinic M5 receptor (CHRM5). AID 624037. CHO-K1 hM5 cells, Fluo-8 calcium fluorescence; 0% DMSO wells, 100% maximal acetylcholine response. activation, % at 3 µM. actives 0.19% (n = 360,000);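 active = activation above the run's mean over test compounds plus 3 SD, cut at about 23% in these data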;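 also: signal is peak over basal fluorescence ratio across the kinetic read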
Target sequence (P08912 whole entry, looked up): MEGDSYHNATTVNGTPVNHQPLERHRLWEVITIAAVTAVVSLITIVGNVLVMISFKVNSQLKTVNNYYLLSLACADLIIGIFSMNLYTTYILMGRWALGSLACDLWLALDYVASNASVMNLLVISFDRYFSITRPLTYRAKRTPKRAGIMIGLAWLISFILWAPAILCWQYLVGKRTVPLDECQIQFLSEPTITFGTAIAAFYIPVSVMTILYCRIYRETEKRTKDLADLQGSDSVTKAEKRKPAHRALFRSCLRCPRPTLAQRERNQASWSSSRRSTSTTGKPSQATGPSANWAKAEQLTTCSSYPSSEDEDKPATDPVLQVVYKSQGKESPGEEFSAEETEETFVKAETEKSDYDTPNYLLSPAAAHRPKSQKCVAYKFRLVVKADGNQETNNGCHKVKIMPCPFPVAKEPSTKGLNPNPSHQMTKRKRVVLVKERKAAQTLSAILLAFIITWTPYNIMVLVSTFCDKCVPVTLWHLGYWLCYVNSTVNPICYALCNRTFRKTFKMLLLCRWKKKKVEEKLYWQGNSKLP
M5 PAM = potentiates acetylcholine response at human M5 receptor; CHO-K1 hM5, Fluo-8 calcium, ACh EC20 PAM; 0% = ACh EC20, 100% = ACh EC100; activation, % at 3 µM; actives 0.3% (n = 360,000);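 active = activation above the run cutoff, the mean activation of all test compounds plus 3 SD, cut at about 18% in these data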
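Probe or stimulus: acetylcholine, EC20 level; Assay system: human M5 receptor in CHO-K1 cells; Schedule: compound preincubation 140 s before EC20 acetylcholine addition; Technique: intracellular calcium via Fluo-8 fluorescence; Dosing: single-point, 3 µM nominal; Read-out basis: percent activation from peak-over-basal fluorescence ratio, scaled EC20-to-EC100 acetylcholine; Repeats: one well per compound, no replicates.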
M4 ag = agonists of human muscarinic M4 receptor (CHRM4); activation, % at 3 µM; CHO-K1 hM4/Gqi5, Fluo-8 calcium fluorescence; vehicle 0%, full acetylcholine response 100%; actives 0.14% (n = 360,000);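 active = activation above the run mean over all test wells plus 3 SD, cut at about 32% in these data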;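 also: peak over basal fluorescence ratio per well then scaled between controls; 0% = DMSO wells and 100% = acetylcholine at EC100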
M5 antag = CHRM5 antagonism in calcium assay | P08912 | CHO-hM5 cells, Fluo-8 calcium fluorescence, ACh EC80 | inhibition, % at 3 µM | actives 0.59% (n = 360,000);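 active = inhibition above a per-plate cutoff, the mean of that plate's test compounds plus 3 SD, cut at about 27% in these data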;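 also: 0% = acetylcholine EC80 with DMSO and 100% = DMSO without agonist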
M4 antag = CHRM4 antagonism in calcium assay. P08173. CHO-hM4 cells, ACh EC80, Fluo-8 calcium fluorescence. inhibition, % at 3 µM. actives 0.73% (n = 360,000). AID 624125;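 active = inhibition above its plate's cutoff, the mean inhibition of sample wells plus 3 SD, cut at about 27% in these data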;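 also: 0% = acetylcholine EC80 with DMSO and 100% = DMSO without agonist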
* marks the source's active call; other numbers are inactive results. This is a sample that favours compounds with a hit; in the whole collection about 1.8% have one here.

SMILES	M4 PAM	CHRM5 agonist	M5 PAM	M4 ag	M5 antag	M4 antag
NC(=O)C1CCN(c2cc(Cl)nc(N)n2)CC1	26*	-6	1	2	-11	-15
Cc1ccc2nc(-c3ccc(Cl)cc3)c(Cc3cccc(Cl)c3)n2c1	-4	-6	-20	-1	1	-3
CC[n+]1ccccc1/C=C/c1ccc(N(C)C)cc1	1	-4	0	1	-2	2
O=[N+]([O-])c1ccc(NC(=S)NCCc2ccc(F)cc2)cc1	-15	2	-17	9	33*	23
O=C(CCC1CCN(Cc2nccs2)CC1)Nc1ccccc1	0	-1	-9	1	29*	-10
CCn1cc(C=O)c2cc(S(=O)(=O)N3CCOCC3)ccc21	-1	0	4	2	6	26*
CCCCN(C)C1=CC2=CC(=C(C#N)C#N)CCC2CC1 (stereo unspecified)	-25	670*	-24	439*	84*	81*
CC(C)(C)OC(=O)NCCCCCNC(=O)c1nc[nH]c1C(=O)NCc1ccc(CNC(=O)OC(C)(C)C)cc1	-17	2	-38	34*	33*	54*
O=C(NCC(c1ccco1)N1CCCCC1)c1ccc(S(=O)(=O)Nc2ccccc2)cc1 (stereo unspecified)	-4	-4	2	3	-2	2
Oc1c(Cl)cc(Cl)cc1CNc1ccccn1	-5	-13	-14	1	13	4
COc1cc(Cl)c(C)cc1NC(=O)COc1cc(C)nc(C(C)C)n1	33*	-2	-9	1	8	3
COc1ccc(C(O)(CCN2CCCCC2)C2CCCCC2)cc1 (stereo unspecified)	-20	-11	-23	0	64*	75*
O=C(NCCC1=CCCCC1)c1[nH]c(C(F)(F)F)nc1-c1ccccc1	4	4	-2	12	13	-11
Cc1ccc(CNc2ncnc3cc(Cl)ccc23)cc1	-11	2	-18	13	35*	12
CC1CC2C3CCC4=CC(=O)C=CC4(C)C3(F)C(O)CC2(C)C1(O)C(=O)CO (stereo unspecified)	16	-1	3	1	8	9
Cc1ccc(C(=O)Nn2cnnc2)cc1Cl	3	2	0	0	12	-4
CCc1ccc(NC(=O)C2CCN(S(=O)(=O)c3ccc4c(c3)NC(=O)C(C)S4)CC2)cc1 (stereo unspecified)	-16	-3	-16	10	34*	10
CC(C)(C)[C@H]1C=C(C(=O)N2CCN(Cc3ccc4c(c3)OCO4)CC2)O[C@@H](OCCCCO)C1	4	5	20*	1	-24	-2
CCC(=O)N1CCCC(C)(C(=O)NS(=O)(=O)c2cccs2)C1 (stereo unspecified)	6	-1	-5	0	-1	-15
CC1(C)CC(=O)C=C(NC2CCCC(O)C2)C1 (stereo unspecified)	14	6	15	2	-6	-1
COc1cccc(C(O)c2nc(-c3cnn(C)c3)cs2)c1 (stereo unspecified)	1	2	-1	3	0	9
CCOC(=O)c1oc2ccc(CNCCO)c(Cl)c2c1C	2	-4	2	1	-2	-1
COc1ccc(OC)c(-c2csc(NC(=O)Cc3ccccc3OC)n2)c1	-5	-6	1	4	3	-21
Cc1sc(NC(=O)c2cccs2)c(C(N)=O)c1C	18*	0	4	1	-3	-1
Cc1ccc(N(CC(=O)NC2CC3CCC2C3)S(C)(=O)=O)cc1C (stereo unspecified)	27*	2	-3	0	-1	2
O=C1CCN(Cc2ccccc2)C(=O)N1	12	2	7	1	3	-4
